This note sets out measurements from ChEMBL document CHEMBL1212914, “A novel water-soluble gossypol derivative increases chemotherapeutic sensitivity and promotes growth inhibition in colon cancer” (J Med Chem, 2010).

Active and inactive are the calls of the source. The calls are words filed in the database; no cut-off is given here.

Series [1] has as its system Serum. The series is described as follows: Metabolic stability of the compound in human serum after 30 mins. It is filed as ADME, cell-free. The following applies: 0.5 h. The procedure, abridged:
(§1)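 The compound was incubated for 30 min in PBS (pH 7.2-7.4) or in human or mouse serum, and the amount remaining was analyzed by HPLC.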

The subject of series [2] is CT26. The series is described as follows: Induction of apoptosis in mouse CT26 cells assessed as inhibition of Bcl-xL-Bim interaction at 20 uM after 24 hrs by immunoprecipitation analysis. The class given is functional, cell-based. The procedure, abridged: (§2)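 CT26 cells were treated for 24 h, with DMSO as control, then lysed in Triton X-100 buffer for 30 min at 4 °C. Lysates were immunoprecipitated overnight at 4 °C with anti-Bcl-2 or anti-Bcl-xL antibody plus protein A-agarose. Eluates were western-blotted for Bax (Bcl-2 pulldown) or Bim (Bcl-xL pulldown).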

For series [3], the system named is MDA-MB-435. Nature of the series: Cytotoxicity against human MDA-MB-435 cells after 72 hrs by MTT assay. It is filed as functional, cell-based. The settings on record: Homo sapiens, MDA-MB-435, 72 h. Summed up: (§3)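 Compounds dissolved in DMSO; cells seeded at 5 × 10^3 per well and treated after adherence with a range of concentrations for 72 h, with DMSO as negative control. MTT was added for 4 h at 37 °C in the dark, formazan dissolved in DMSO, and absorbance read. IC50 (μM) was calculated as the mean of three independent experiments.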

Series [4] relates to A549. Nature of the series: Cytotoxicity against human A549 cells after 72 hrs by MTT assay. The class given is functional, cell-based. The settings on record: A549, 72 h. The procedure, abridged: as §3
For series [5], the system named is CT26. Nature of the series: Induction of apoptosis in mouse CT26 cells assessed as reduction of Bcl-2 mRNA level at 10 uM after 24 hrs by RT-PCR analysis. The class given is functional, cell-based.
The subject of series [6] is Mus musculus. Nature of the series: Toxicity in BALB/c mouse assessed as induction of small intestine damage at 120 umol/kg, po administered daily once for 12 days. The following applies: in vivo, 288 h. The class given is organism-based. Summed up:
(§4)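 Male BALB/c mice aged 6-8 weeks, n = 6 per group, received 120 μmol/kg by gavage once daily for 12 days in 10% ethanol, with 10% ethanol alone as the control. Survival was followed over time, and mice were weighed at day 12 and then sacrificed. Small intestine was paraffin-embedded, cut into 5 μm sections, H&E-stained and examined by light microscopy. Student's t test was used.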

The subject of series [7] is CT26. The series is described as follows: Cytotoxicity against mouse CT26 cells assessed as cell viability at 20 uM after 48 hrs […]. The settings on record: CT26, 48 h, read-out: Activity. It is filed as functional. The procedure, abridged:
(§5)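 CT26 cells were seeded at 2 × 10^3 per well and, after adherence, exposed to 2, 5, 10 or 20 μM for up to 120 h. Viability was read with a Cell Titer 96 Aqueous One Solution proliferation kit rather than MTT.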

The nature of series [8]: Chemical stability of the compound in phosphate buffered saline at pH 7.2 to 7.4 after 30 mins. The class given is physicochemical. The following applies: buffer, pH 7.2, 0.5 h. Summed up:
as §1

Series [9] relates to CT26. Nature of the series: Cytotoxicity against mouse CT26 cells assessed as cell viability at 20 uM after 24 hrs by […]. The class given is functional. The following applies: CT26, 24 h, read-out: Activity. The procedure, abridged: as §5
Series [10] deals with Mus musculus. Nature of the series: Toxicity in BALB/c mouse assessed as weight loss at 120 umol/kg, po administered daily once for 12 days. The class given is organism-based. The settings on record: in vivo, 288 h. Summed up: as §4
Series [11] has as its system CT26. Nature of the series: Induction of apoptosis in mouse CT26 cells after 24 to 72 hrs by TUNEL assay. The class given is functional, cell-based. Summed up:
(§6)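 After treatment at various concentrations and times, CT26 cells were PBS-washed and fixed in 4% paraformaldehyde for 1 h at room temperature. They were permeabilized for 2 min on ice, then incubated with TUNEL reaction mixture for 1 h at 37 °C in the dark and counterstained with DAPI. TUNEL-positive cells were counted by fluorescence microscopy in five random fields and averaged; DMSO served as control.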

In series [12] the test system is CT26. The series is described as follows: Cytotoxicity against mouse CT26 cells at 2 to 20 uM by […]. The class given is functional, cell-based. The following applies: TDE = time-dependent effect. Summed up: as §5
The subject of series [13] is CT26. Nature of the series: Induction of apoptosis in mouse CT26 cells assessed as inhibition of Bcl-2-Bax interaction at 20 uM after 24 hrs by immunoprecipitation analysis. The class given is functional, cell-based. Summed up: as §2
Series [14] deals with SW-620. The series is described as follows: Cytotoxicity against human SW620 cells after 72 hrs by MTT assay. It is filed as functional, cell-based. The settings on record: Homo sapiens, SW-620, 72 h. Summed up:
as §3

Series [15] has as its system Serum. Nature of the series: Metabolic stability of the compound in mouse serum after 30 mins. The class given is ADME, cell-free. The settings on record: 0.5 h. Summed up:
as §1

Series [16] concerns 4T1. Nature of the series: Cytotoxicity against mouse 4T1 cells after 72 hrs by MTT assay. The class given is functional, cell-based. The following applies: Mus musculus, 4T1, 72 h. The procedure, abridged:
as §3

Series [17] has as its system CT26. The series is described as follows: Induction of apoptosis in mouse CT26 cells assessed as reduction of Bcl-xL mRNA level at 10 uM after 24 hrs by RT-PCR analysis. It is filed as functional, cell-based.
The subject of series [18] is B16-F10. Nature of the series: Cytotoxicity against mouse B16F10 cells after 72 hrs by MTT assay. The class given is functional, cell-based. The following applies: Mus musculus, B16-F10, 72 h. Summed up:
as §3

For series [19], the system named is PC-3. The series is described as follows: Cytotoxicity against human PC3 cells after 72 hrs by MTT assay. The class given is functional, cell-based. The settings on record: Homo sapiens, PC-3, 72 h. Summed up: as §3
Series [20] concerns MCF7. Nature of the series: Cytotoxicity against human MCF7 cells after 72 hrs by MTT assay. The settings on record: Homo sapiens, MCF7, 72 h. It is filed as functional, cell-based. The procedure, abridged:
as §3

Series [21] deals with HCT-116. The series is described as follows: Cytotoxicity against human HCT116 cells after 72 hrs by MTT assay. The class given is functional, cell-based. The settings on record: Homo sapiens, HCT-116, 72 h. Summed up:
as §3

Series [22] concerns CT26. The series is described as follows: Induction of apoptosis in mouse CT26 cells assessed as reduction of Bcl-xL protein level at 5 to 10 uM after 24 hrs by immunoblotting. The class given is functional, cell-based. The procedure, abridged: (§7)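 CT26 cells were exposed to 5 or 10 μM for the indicated times, with DMSO as control. Lysates were run on 10% SDS-PAGE and transferred to nitrocellulose. Blots were probed overnight at 4 °C for Bcl-2 and Bcl-xL, with β-actin as loading control, and detected by HRP chemiluminescence. Experiments were repeated three times.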

In series [23] the test system is CT26. The series is described as follows: Cytotoxicity against mouse CT26 cells after 72 hrs by MTT assay. The class given is functional, cell-based. The settings on record: Mus musculus, CT26, 72 h. The procedure, abridged: as §3
Series [24] concerns CT26. Nature of the series: Antitumor activity against mouse CT26 cells xenografted in BALB/c mouse assessed as decrease of tumor volume at 10 umol/kg, po for 12 consecutive days. It is filed as functional, organism-based. The procedure, abridged: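 Male BALB/c mice (6-8 weeks) received 5 × 10^5 CT26 cells subcutaneously in the right flank. At 60 mm3, tumor-bearing mice were randomized (n = 4 per group) and dosed by gavage at 10 μmol/kg daily for 12 days in 10% ethanol, with vehicle as control. Tumors were measured every 2 days by caliper; volume = length × width × width × π/6.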

For series [25], the system named is CT26. Nature of the series: Cytotoxicity against mouse CT26 cells at 5 to 10 uM after 24 hrs by […]. The class given is functional, cell-based. Summed up:
as §5

Series [26] concerns CT26. Nature of the series: Induction of apoptosis in mouse CT26 cells at 5 to 10 uM by TUNEL assay. It is filed as functional, cell-based. The following applies: TDE = time-dependent effect. The procedure, abridged:
as §6

Series [27] has as its system CT26. The series is described as follows: Cytotoxicity against mouse CT26 cells assessed as complete cell death at 20 uM after 72 hrs by […]. It is filed as functional, cell-based. The procedure, abridged: as §5
Series [28] is described as follows: Solubility of the compound in 100 gram of water. The class given is physicochemical. The settings on record: buffer. Summed up: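 Water solubility was measured at 37 °C as the mass of compound dissolving in 100 g of H2O.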
Series [29] has as its system CT26. The series is described as follows: Induction of apoptosis in mouse CT26 cells assessed as reduction of Bcl-2 protein level at 5 to 10 uM after 24 hrs by immunoblotting. It is filed as functional, cell-based. Summed up: as §7
Series [30] relates to CT26. Nature of the series: Cytotoxicity against mouse CT26 cells assessed as cell viability at 2 uM after 120 hrs by […]. The class given is functional. The following applies: CT26, 120 h, read-out: Activity. Summed up: as §5
The subject of series [31] is MCF-7 (Homo sapiens). The series is described as follows: Cytotoxicity against human MCF-7 cells after 72 hrs by MTT assay. The following applies: MCF-7, 72 h.

In the case of `CC1=C(C2=C(C)C(=O)c3c(c(/C=N/[C@@H]4C(=O)N5[C@@H]4SC(C)(C)[C@@H]5C(=O)[O-])c(O)c(O)c3C(C)C)C2=O)C(=O)c2c(/C=N/[C@@H]3C(=O)N4[C@@H]3SC(C)(C)[C@@H]4C(=O)[O-])c(O)c(O)c(C(C)C)c2C1=O.[Na+].[Na+]`, the Stability entry in series [1], in [8] and in [15] was “Stable” each time. The outcome in series [2], in series [13], in series [22], in [24], in [25] and in [27] was Active. Further, in series [29], the result was Active. For the same compound, the IC50 in series [3] is greater than 40 µM; in [4], 8.77 µM; in series [14], 6.56 µM; in [16], 28.2 µM; in series [18], 11.1 µM; in [19], 29.5 µM. Moreover, the IC50 in series [20] turned out to be 29.1 µM; in [21] it was 17.4 µM; in series [23] it was 6.59 µM. For the same compound, the outcome in [5] and in series [17] was inactive. For the same compound, the Activity result in series [6] is “Non-toxic”; in [10] it was “Non-toxic”; in [11], “Dose-dependent effect”; in series [12] it was “tde”; in series [26], “tde”. In addition, the viability at 20 µM came to 60% in series [7] and 80% in [9]. In series [28], the solubility amounted to 9.25 g. In addition, in series [30], the viability at 2 µM is greater than 90%.

As to `Cc1cc2c(C(C)C)c(O)c(O)c(/C=N/[C@@H](Cc3ccccc3)C(=O)O)c2c(O)c1-c1c(C)cc2c(C(C)C)c(O)c(O)c(/C=N/[C@@H](Cc3ccccc3)C(=O)O)c2c1O`, the IC50 in series [3] was greater than 40 µM; in [4], 5.38 µM; in [16] it was greater than 40 µM; in series [18] it was 22.4 µM; in [19], 28.4 µM; in series [20], greater than 40 µM. In addition, the IC50 in [21] was greater than 40 µM; in series [23], 7.36 µM; in [31] it was greater than 40 µM.

In the case of `CCC(C)[C@H](/N=C/c1c(O)c(O)c(C(C)C)c2cc(C)c(-c3c(C)cc4c(C(C)C)c(O)c(O)c(/C=N/[C@H](C(=O)O)C(C)CC)c4c3O)c(O)c12)C(=O)O` (some centres not stated), the IC50 in series [3] was greater than 40 µM; in series [4], 14.8 µM; in series [14], 22.6 µM; in series [16] it was greater than 40 µM; in [18], 19.9 µM; in series [19], greater than 40 µM. Further, the IC50 worked out at 28.5 µM in series [20], 34.9 µM in series [21] and 18.4 µM in series [23].

Take `CC/C(C)=C(\NCc1c(O)c(O)c(C(C)C)c2cc(C)c(-c3c(C)cc4c(C(C)C)c(O)c(O)c(CN/C(C(=O)O)=C(/C)CC)c4c3O)c(O)c12)C(=O)O`: the IC50 was greater than 40 µM in series [3]; 13.2 µM in [4]; 11.8 µM in series [14]; greater than 40 µM in series [16]; 20.1 µM in series [18]; greater than 40 µM in [19]. Also, the IC50 worked out at 25.8 µM in [20], 23.4 µM in series [21] and 11.9 µM in series [23].
